Assay results pooled from the literature.
Lines come from different studies, so protocols differ.
Target: Serine/threonine-protein kinase N2 (PKN2, Homo sapiens, UniProt Q16513)

CCCCC(=O)Nc1ccc(-c2ccc3ncn(CCC)c(=O)c3c2)cn1  remaining binding (binding, competition with immobilised ligand; 0.5 µM): 87%
CC#CC(=O)N1CCC[C@H]1c1nc(-c2ccc(C(=O)Nc3ccccn3)cc2)c2c(N)nccn12  inhibition (enzyme activity, inhibitor; 1 µM): 0%
CN1CCN(C(=O)c2ccc(NC(=O)Nc3ccc(N(C)c4ccnc(Nc5ccc(CS(C)(=O)=O)cc5)n4)cc3)cc2)CC1  remaining binding (binding; 1 µM): 100%
Cc1cc(O)c(-c2ccc([C@@H](C)CN(C)C)cc2)c2c1[nH]c(=O)c1sccc12  inhibition (enzyme activity, inhibitor; 0.1 µM): 13.8%
Cc1ccc(NC(=O)c2ccnc(C(F)(F)F)c2)cc1-c1cc(OCCO)nc(N2CCOCC2)c1  remaining binding (binding; 1 µM): 89%
C1=C/COCc2cc(ccc2OCCN2CCCC2)Nc2nccc(n2)-c2cccc(c2)COC/1  remaining binding (binding; 0.1 µM): 100%
CC(C)S(=O)(=O)c1ccc2nccc(Nc3ccc4sc(C5CCCC5)nc4c3)c2c1  activity vs control (enzyme activity, inhibitor; 1 µM): 116%
C=CC(=O)N1CCC([C@@H]2CCNc3c(C(N)=O)c(-c4ccc(Oc5ccccc5)cc4)nn32)CC1  inhibition (enzyme activity, inhibitor; 1 µM): 24%
